# High-throughput results as filed in PubChem.
# CHO-K1 Ca antag = nonselective inhibitor or artifact in parental CHO-K1 cells | ATP-induced calcium, Fluo-8 fluorescence | AID 602250 | 0.6% of 360,000 active | inhibition, % at 3 µM;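 active = inhibition above a per-plate cutoff, the plate's mean sample inhibition plus 3 SD, cut at about 24% in these data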
# OX1R antag-1 = OX1R (HCRTR1) antagonists, primary screen, fluorescence, CHO/OX1R cells, Fluo-8 calcium, orexin A; Orexin/Hypocretin receptor type 1 (Homo sapiens), O43613; Fluo-8 calcium fluorescence; inhibition, % at 5 µM; AID 434989, 2010; 0.43% of 330,000 active;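 active = inhibition above its plate's threshold, mean inhibition of all tested compounds on the plate plus 3 SD, cut at about 37% in these data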
# Target sequence (O43613 whole entry, looked up): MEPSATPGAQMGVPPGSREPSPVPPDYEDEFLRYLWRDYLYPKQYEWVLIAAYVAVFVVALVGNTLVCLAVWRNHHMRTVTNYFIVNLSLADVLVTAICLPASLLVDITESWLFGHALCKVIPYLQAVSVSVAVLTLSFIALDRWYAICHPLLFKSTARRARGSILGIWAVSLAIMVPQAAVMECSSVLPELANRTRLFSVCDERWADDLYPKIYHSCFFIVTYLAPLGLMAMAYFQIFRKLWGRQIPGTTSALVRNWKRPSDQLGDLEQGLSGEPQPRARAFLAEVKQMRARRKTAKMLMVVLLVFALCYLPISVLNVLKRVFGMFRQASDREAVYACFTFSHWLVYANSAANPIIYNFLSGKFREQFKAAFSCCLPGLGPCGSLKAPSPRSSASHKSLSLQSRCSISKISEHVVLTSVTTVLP
# OX1R antag-2 = antagonists of human orexin 1 receptor (OX1R). inhibition, % at 6.6 µM. OX1R-expressing cells, FRET antagonist read-out. 1.8% of 330,000 active. AID 485270, 2010. Orexin/Hypocretin receptor type 1 (Homo sapiens), O43613; in the data active = inhibition mostly above about 38%, no sharp cut-off; inactive = mostly below about 40%
# CHO parental Ca = ATP-evoked calcium signal inhibitors, parental CHO, primary screen, counter-screen for OX1R antagonist project, cell-based, fluorescence, Fluo-8 calcium dye; 0.63% of 330,000 active; parental CHO-K1, ATP-induced calcium, Fluo-8 fluorescence; AID 463079, 2010; inhibition, % at 5.6 µM;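 active = inhibition above that plate's mean sample inhibition plus 3 SD, cut at about 26% in these data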
#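 material = parental CHO cells | also added = ATP as calcium-mobilizing challenge | dosing = single point at 5.6 µM | detection = intracellular calcium via Fluo-8 no-wash fluorescent dye | read-out = % inhibition | benchmarks = low control ATP plus DMSO, high control DMSO only | repeats = one well per compound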
# CHO-K1 Ca PAM = nonselective calcium activators in parental CHO-K1 cells, primary screen, counter-screen for M1 PAM project, cell-based, Fluo-8 calcium fluorescence, full deck, 1536-well | ATP EC20; 0% at ATP EC20, 100% at ATP max | activation, % at 3 µM | 0.02% of 360,000 active;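 active = activation above the run cutoff, the mean activation of all test compounds plus 3 SD, cut at about 40% in these data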;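 also: peak over basal fluorescence ratio in a 140 s read after ATP addition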
# CHO-K1 Ca ag = counter-screen for M1 agonists: effect in parental CHO-K1 cells | Fluo-8 calcium fluorescence; scaled to maximal ATP response, vehicle zero | activation, % at 3 µM | 0.48% of 360,000 active | AID 602248, 2012; in the data active = activation above about 15%;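 also: untransfected CHO-K1 host cells lacking M1 receptor as counterscreen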
# OX1R Fluo8 conf = OX1R (HCRTR1) antagonists, confirmation, fluorescence, CHO/OX1R cells, Fluo-8 calcium, orexin A | shares compounds with OX1R antag-1 | inhibition, % at 5 µM | orexin A calcium Fluo-8 fluorescence | 38% of 1,100 active; in the data active = inhibition above about 29%
# CHO Ca counter = ATP-evoked calcium inhibition in parental CHO, counter-screen for OX1R antagonist project, cell-based, fluorescence, CHO-K1, triplicate | shares compounds with OX1R antag-1 | ATP-induced calcium, Fluo-8 fluorescence | inhibition, % at 5.6 µM | 9.3% of 1,100 active | AID 492965, 2010;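 active = inhibition above a per-plate limit, the mean inhibition of that plate's test compounds plus 3 SD, cut at about 25% in these data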
# OX1R HTRF confirm = OX1R (HCRTR1) antagonists, confirmation, cell-based, HTRF. shares compounds with OX1R antag-2. OX1R-expressing cells, HTRF antagonist assay. inhibition, % at 6.6 µM. 49% of 1,800 active; in the data active = inhibition above about 55%;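 also: CHO cells expressing OX1R stimulated with orexin A at about EC80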
# CHO-K1 HTRF cnt = signal inhibition in parental CHO-K1 cells, counter-screen for OX1R antagonist project, cell-based, HTRF | shares compounds with OX1R antag-2 | HTRF counterscreen | inhibition, % at 6.6 µM | 48% of 1,800 active; in the data active = inhibition above about 17%
# Hits are given with their value; . = inactive; / = no result shown. Hits are enriched below; roughly 2.9% of the tested compounds scored in any of these assays.
SMILES,CHO-K1 Ca antag,OX1R antag-1,OX1R antag-2,CHO parental Ca,CHO-K1 Ca PAM,CHO-K1 Ca ag,OX1R HTRF confirm,CHO-K1 HTRF cnt,others
O=C(O)CCCn1cc(NC(=O)COc2ccccc2F)cn1,.,.,.,.,.,.,/,/,
Cn1c(N)c(C(=O)N/N=C/c2ccccc2)sc1=S,.,91,93,.,.,.,95,17,OX1R Fluo8 conf=73;CHO Ca counter=.
CC1CCCCN1CC(=O)Nc1cc(S(=O)(=O)N2CCOCC2)ccc1N1CCCC1 (stereo not drawn),.,.,.,.,.,.,/,/,
Cc1cc(C)c(NC(=O)COC(=O)c2ccc([N+](=O)[O-])s2)c(C)c1,.,.,.,.,.,.,/,/,
O=C1c2ccccc2C(=O)c2[nH]c(=O)[nH]c21,.,.,82.3,.,.,.,70.6,108.6,
COC(=O)c1sccc1NC(=O)Nc1ccc(C)c(C)c1,.,/,/,/,.,.,/,/,
C[C@H](NC(=O)c1ncn2c1c(=O)[nH]c1ccc(Br)cc12)c1ccccc1,.,/,/,/,.,.,/,/,
NC(=O)CSc1nc2ccccc2n1-c1ccccc1,.,.,.,.,.,.,/,/,
c1ccc(CNc2c3ccccc3nc3ccccc23)cc1,.,.,.,.,.,.,/,/,
O=C(Nc1cc(S(=O)(=O)N2CCCCC2)ccc1O)c1ccccc1NS(=O)(=O)c1ccc(F)c(F)c1,.,.,82.9,.,.,.,.,.,
COc1ccc([N+](=O)[O-])cc1-n1cnnn1,.,.,.,.,.,.,/,/,
COc1ccc(-n2nc(C(=O)N3CCCCC3)c(C)c(C#N)c2=O)cc1,.,.,113,.,.,.,77,50,
CN(C(=O)COC(=O)Cn1cnc2ccccc21)C1CCCCC1,.,.,.,.,.,.,/,/,
O=C(NCc1ccncc1)c1nc(-c2ccc(C(F)(F)F)cc2)no1,.,.,.,.,.,.,/,/,
CN(C)c1ccc(/C=N\NC(=O)CC#N)cc1,.,.,.,.,.,.,/,/,
COc1cccc(C(=O)N(Cc2cc3cc(C)ccc3[nH]c2=O)C(C)C)c1,.,.,77,.,.,.,68,.,
O=C(C1CCCN(S(=O)(=O)c2cccc3nsnc23)C1)N1CCc2ccccc21 (stereo not drawn),.,.,103,.,.,.,.,.,OX1R Fluo8 conf=.;CHO Ca counter=.
CCOc1ccc2[nH]c3c(=O)n(CCc4ccc(OC)cc4)cnc3c2c1,.,.,.,.,.,.,/,/,
CCC(NC(=O)c1ccccc1NC(=O)c1ccco1)C(=O)NNC(=O)c1ccncc1 (stereo not drawn),.,.,.,.,.,.,/,/,
COC(=O)c1ccc2nc(-c3ccco3)c(Cc3ccc(OC)cc3C)n2c1,.,/,/,/,.,.,/,/,
Cc1cnc2cc([N+](=O)[O-])ccc2n1,.,.,101,.,.,.,66,84,
COc1ccc(NCc2nnc(SCC(=O)Nc3ccccc3)n2C)cc1,.,.,.,.,.,.,/,/,
COc1ccccc1C(=O)Nc1nc2cc3c(cc2s1)OCCO3,.,.,106,.,.,.,95,.,OX1R Fluo8 conf=51;CHO Ca counter=.
O=C1C=C(N2CCCCC2)c2ccccc2C1=O,.,.,84.0,.,.,.,65.7,110.2,
CCSc1c(C(=O)NC)ccc2c1C(=O)c1ccccc1C2=O,.,.,91,.,.,.,58,92,
SMILES,CHO-K1 Ca antag,OX1R antag-1,OX1R antag-2,CHO parental Ca,CHO-K1 Ca PAM,CHO-K1 Ca ag,OX1R HTRF confirm,CHO-K1 HTRF cnt,others
COc1ccc(-c2noc(C3CCCN(S(=O)(=O)c4ccc(C)c(Cl)c4)C3)n2)cc1OC (stereo not drawn),.,.,.,.,.,.,/,/,
Cc1cc[n+](CC(=O)c2cc3ccccc3oc2=O)cc1,.,.,78,.,.,.,69,86,
Cc1ccnc(N2C(=O)c3cccc4c([N+](=O)[O-])ccc(c34)C2=O)c1,.,.,107.4,.,.,.,.,72.8,
COC(=O)c1sccc1NC(=O)c1ccc(OC)cc1,.,.,89.4,.,.,.,68.4,.,
Cc1ccc(S(=O)(=O)N2CCCCC2)cc1NC(=O)c1cc(=O)[nH]c2ccccc12,.,.,.,.,.,.,/,/,
CCOc1cc(OCC)cc(C(=O)N2CCC[C@H]2C(=O)N2CCC[C@H]2C(=O)NCc2ccc(F)cc2F)c1,.,/,/,/,.,.,/,/,
CCc1nccn1C(=O)c1cnn2c(C(F)F)cc(-c3ccc(C)cc3)nc12,.,.,.,.,.,.,/,/,
C=CCn1c2ccccc2c(=O)c2cc(C#Cc3cc(OC)cc(OC)c3)ccc21,.,69,47,.,.,.,66,20,OX1R Fluo8 conf=45;CHO Ca counter=.
COc1c(C)cc(C(=O)C2CCCN(C(=O)c3cccc(F)c3)C2)cc1C (stereo not drawn),.,.,106,.,.,.,88,.,
O=C(NCCO)c1cccc2c1C(=O)c1ccccc1-2,.,.,121,.,.,.,58,53,
COc1ccc2ccccc2c1/C=N/NC(=O)c1cccc(C)c1,.,.,.,.,.,.,/,/,
COc1ccccc1NC(=O)COC(=O)c1ccc([N+](=O)[O-])s1,.,.,90.7,.,.,.,.,48.4,
NCCCC[C@@H]1NC(=O)c2cc([N+](=O)[O-])cc(I)c2SC[C@@H](C(=O)NCC(N)=O)NC(=O)CNC1=O,.,.,87,.,.,.,.,56,
O=C(COC(=O)c1cc(Cl)cc(Cl)c1)NCc1ccco1,.,.,.,.,.,.,/,/,
O=C(NC1(C(F)(F)F)OCCO1)c1ccc(F)cc1,.,.,.,.,.,.,/,/,
COc1cccc(C(=O)/C=C/Nc2ccc(S(=O)(=O)Nc3ccc(C(C)=O)cc3)cc2)c1,.,.,.,.,.,.,/,/,
Cc1cc(C)n2nc(-c3cccc(Br)c3)cc2n1,.,.,85,.,.,.,90,.,
O=[N+]([O-])c1ccc(N/N=C2\CC3CC=CC23)c([N+](=O)[O-])c1 (stereo not drawn),.,.,82.2,.,.,.,.,19.4,
